Most compounds without a hit are left out; they make up all but 5% or so of the library.
Mdm2 MdmX PPI: inhibitors of human Mdm2-MdmX association, primary screen, cell-based, luminescence, split luciferase, SaOS-2, uHTS. Protein Mdm4 (Homo sapiens) + E3 ubiquitin-protein ligase Mdm2 (Homo sapiens), …. SaOS-2 split-luciferase Mdm2/MdmX complementation. inhibition, % at 8 µM. 3% of 330,000 active;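 active = inhibition of at least 50% at 8 µM in the primary screen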
Target sequence (O15151 whole entry, looked up): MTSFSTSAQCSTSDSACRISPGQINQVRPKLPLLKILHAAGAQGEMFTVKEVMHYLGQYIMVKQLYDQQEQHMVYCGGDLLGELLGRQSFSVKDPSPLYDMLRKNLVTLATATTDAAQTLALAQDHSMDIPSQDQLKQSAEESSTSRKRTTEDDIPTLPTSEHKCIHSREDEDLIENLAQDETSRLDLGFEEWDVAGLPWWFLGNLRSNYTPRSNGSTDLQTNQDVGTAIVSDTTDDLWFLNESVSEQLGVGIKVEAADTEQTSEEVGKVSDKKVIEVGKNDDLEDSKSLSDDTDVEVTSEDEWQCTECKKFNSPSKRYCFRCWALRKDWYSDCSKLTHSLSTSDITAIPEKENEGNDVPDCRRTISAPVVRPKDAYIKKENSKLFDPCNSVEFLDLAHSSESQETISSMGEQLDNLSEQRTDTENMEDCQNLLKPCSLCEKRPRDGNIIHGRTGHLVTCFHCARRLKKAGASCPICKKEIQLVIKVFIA
Target sequence (Q00987 whole entry, looked up): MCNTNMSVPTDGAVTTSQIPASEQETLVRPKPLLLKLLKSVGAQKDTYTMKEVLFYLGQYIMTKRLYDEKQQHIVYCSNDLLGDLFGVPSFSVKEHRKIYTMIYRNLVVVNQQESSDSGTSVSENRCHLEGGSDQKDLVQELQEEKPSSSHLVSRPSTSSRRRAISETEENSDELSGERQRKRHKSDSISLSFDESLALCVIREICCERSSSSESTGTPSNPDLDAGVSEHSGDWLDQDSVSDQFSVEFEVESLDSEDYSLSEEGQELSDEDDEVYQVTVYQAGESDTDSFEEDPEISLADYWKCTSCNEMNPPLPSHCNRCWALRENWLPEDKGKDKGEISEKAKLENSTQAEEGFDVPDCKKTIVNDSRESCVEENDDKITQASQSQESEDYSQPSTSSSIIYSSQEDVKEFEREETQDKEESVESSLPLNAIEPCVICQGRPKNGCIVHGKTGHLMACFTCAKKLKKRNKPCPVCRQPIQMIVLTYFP
CSC inhib: cancer stem cell viability inhibitors, primary screen, luminescence; 1.1% of 300,000 active; inhibition, % at 7.5 µM; cancer stem cell-like cells viability; AID 2717, 2010; in the data active = inhibition above about 75%; inconclusive = no clear call, values can overlap the other calls; tested in HMLE shEcad cells
CHOP UPR activ: activators of apoptotic CHOP UPR arm, primary screen, cell-based, CHO-CHOP luciferase reporter, luminescence, uHTS; 0.34% of 330,000 active; activation, % at 10 µM; UPR activation; percent of tunicamycin response over DMSO baseline; AID 449763, 2010;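 active = at 10 µM dose, activation of 40% or more, normalized to positive control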
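Assay system: CHO-CHOP cells, stable luciferase reporter of PERK-eIF2a-CHOP signalling / Buffer or medium: F12 plus 10% serum / Compound dosing: one dose, 10 µM in 0.5% DMSO / Times: 6 h compound treatment, 37 °C / Technique: luciferase luminescence / Read-out: % reporter activation, DMSO baseline versus tunicamycin full activation / Benchmarks: tunicamycin and DMSO controls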
UPR XBP1 act: activators of adaptive XBP1 UPR arm, primary screen, cell-based, CHO-XBP1 luciferase reporter, luminescence, uHTS. IRE1-XBP1 UPR activation; percent of tunicamycin response, DMSO as zero. AID 463104, 2010. 0.33% of 330,000 active. activation, % at 20 µM;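 active = versus positive control, 20 µM dose yields 30% or more activation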
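Material: CHO cell line with stable XBP1 luciferase reporter; buffer or medium: F12 medium containing 10% fetal bovine serum; compound: single point, 20 µM final compound, 1% DMSO; incubation: 6 h treatment, 37 °C; measured by: glow luminescence from Steady-Glo reagent; evaluation: activation, % of tunicamycin; control set: tunicamycin high, DMSO low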
Beta apoptosis: inhibitors of cytokine-induced beta cell apoptosis, primary screen, luminescence; 0.8% of 300,000 active; AID 435005, 2010; protection from apoptosis, % (no concentration beside the values); INS-1E cytokine-induced death, ATP luminescence, 48 h; percent of positive-control rescue, neutral wells zero;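 active = Every replicate reaches about 75%, or at least half do and their mean reaches it too, limit read from the data; inconclusive = At least half of replicates reach the limit but their mean does not; inactive = Under half of replicates reach the limit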;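 note: higher means more ATP so stronger rescue from cytokine killing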
T cruzi repl: inhibitors of intracellular T. cruzi growth, primary screen, luminescence, NIH3T3 host cells | T. cruzi beta-gal in NIH3T3, 90 h | inhibition, % (no concentration beside the values) | 1.4% of 300,000 active;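 active = mean inhibition across valid replicates above about 55%, limit read from the data; inconclusive = mean below that limit but half or more replicates reach it; inactive = mean below it, under half of replicates reach it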;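 note: signal also drops with host cell toxicity which is not excluded here; higher percent means less beta-gal luminescence so fewer parasites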
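Incubation – ≥90 h infection period, 3 h prior cell attachment · System – NIH/3T3 fibroblasts plus reporter T. cruzi · Doses – compound pinned at 50 nL/well, DMSO · Read-out basis – percent inhibition of parasite-derived β-gal signal · Signal – luminescent β-galactosidase signal after 60 min lysis · Also added – 5000 T. cruzi trypomastigotes/well · Medium – Low-serum DMEM with 2% FBS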
Mdm2 MdmX conf: Mdm2-MdmX complex disruptors, retested hits, confirmation, luminescence, single concentration; shares compounds with Mdm2 MdmX PPI; Mdm2-MdmX binding, luminescent assay; inhibition, % at 8 µM; 55% of 10,000 active; AID 489028, 2010; in the data active = inhibition above about 40%
FLuc counter: full-length luciferase signal inhibition, confirmation, counter-screen for Mdm2/MdmX interaction inhibitor project, cell-based, single concentration, SaOS-2; AID 504607, 2011; 77% of 6,200 active; shares compounds with Mdm2 MdmX PPI; inhibition, % at 8 µM; SaOS-2 full-length luciferase counterscreen, luminescence;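 active = mean inhibition at 8 µM reaching about 37%, which flags the compound as non-specific, limit read from the data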;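 note: p53-null SaOS-2 cells with luciferase driven by a doxycycline-inducible promoter; compound on cells about two nights before reading with doxycycline added after day one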
Of the large screens only hits and unclear results are named; the others gave an inactive call (follow-up assays come after a bar, where shown).

CCOc1ccc(S(=O)(=O)NCc2ccncc2)cc1NC(=O)c1ccccc1F	Mdm2 MdmX PPI 66.5 | Mdm2 MdmX conf inactive
Nc1ccc2c(c1)C(=O)C(=O)c1ccccc1-2	Mdm2 MdmX PPI 98.3, Beta apoptosis 106.7 | Mdm2 MdmX conf 99.1 | FLuc counter inactive
O=C(O)c1ccc(NC(=S)NC(=O)c2cccc(COc3ccccc3)c2)cc1	none (no result: CSC inhib)
Oc1ccc(CNc2ccc(F)cc2)c2cccnc12	Mdm2 MdmX PPI 85.5, Beta apoptosis 92.2, T cruzi repl 55.4 | Mdm2 MdmX conf 80.2 | FLuc counter inactive
COc1ccc(CNC(=O)CCn2nc(C)c3c(C)n(-c4ccccc4)nc3c2=O)c(OC)c1	none
CC(C)C[C@H](NC(=O)c1[nH]cnc1C(=O)Nc1ccc(CNC(=O)OC(C)(C)C)cc1)C(=O)OC(C)(C)C	Mdm2 MdmX PPI 52.5 | Mdm2 MdmX conf inactive
O=C(C1CC1)N1CCN(c2ccc(O)cc2)CC1	none
CCCCc1nc2cc(C(=O)NC3CCOC(C)(C)C3)ccc2o1 (stereo not drawn)	none
CCN1CCN(c2cc(C)c3cc(NC(=O)c4ccc(OC)c(OC)c4)ccc3n2)CC1	none
CCN(C[C@H]1N[C@@](CC)(C(=O)OC)[C@H]2C(=O)N(Cc3ccccc3)C(=O)[C@@H]12)C(=O)c1ccc(C(C)(C)C)cc1	Mdm2 MdmX PPI 75 (no result: CSC inhib, Beta apoptosis, T cruzi repl) | Mdm2 MdmX conf 68 | FLuc counter 55
Cc1ccccc1C(=O)Nc1cccc(NC(=O)Cn2cnc3c(=O)n(C)c(=O)n(C)c32)c1	Mdm2 MdmX PPI 51 | Mdm2 MdmX conf inactive
CC(NC(=O)c1cc(COc2ccccc2)on1)c1nccs1 (stereo not drawn)	none
O=C(Nc1cccc(Cl)c1)Nc1nnc(-c2ccncc2)s1	Mdm2 MdmX PPI 100.0, Beta apoptosis 99.6 | Mdm2 MdmX conf 98.2 | FLuc counter 56.4
COc1cccc(N(CC(=O)NCC2CCCO2)C(=O)CCC(=O)Nc2nccs2)c1 (stereo not drawn)	none
CCn1c(=NC(=O)CS(=O)(=O)c2ccc(F)cc2)sc2cccc(OC)c21	none (no result: Beta apoptosis)
COC(=O)C1=C(C)N(Cc2ccccc2)C(=NCc2cccc(Cl)c2)N[C@H]1c1ccccc1	Mdm2 MdmX PPI 89, CSC inhib 122 (no result: T cruzi repl) | Mdm2 MdmX conf inactive
CC1=NN(c2ccccc2)C(=O)/C1=C\c1c(C)[nH]n(-c2ccccc2)c1=O	none
N#CCn1c(C2CCCCC2)nc2ccccc2c1=O	none (no result: Beta apoptosis)
COc1ccc(NC(=O)C(=S)N2CCCC2)cc1	none (no result: CSC inhib)
Oc1ccc(CNc2ccccc2)c2cccnc12	Mdm2 MdmX PPI 85.9, Beta apoptosis 105.4 | Mdm2 MdmX conf 44.0 | FLuc counter 50.9
CC(=O)N(C)C1=C(N2CCOCC2)C(=O)c2ccccc2C1=O	Mdm2 MdmX PPI 82, Beta apoptosis 125 (no result: CSC inhib) | Mdm2 MdmX conf 86 | FLuc counter 48
COc1cc(/C=C/C(=O)CC(=O)/C=C/c2ccc(O)c(OC)c2)ccc1O	Mdm2 MdmX PPI 54, CSC inhib 94 (no result: Beta apoptosis) | Mdm2 MdmX conf inactive
CC1(C)CC(NC(=O)c2ccc(Cl)c(S(=O)(=O)N(Cc3ccccc3)c3ccccc3)c2)CC(C)(C)N1	Mdm2 MdmX PPI 99 (no result: Beta apoptosis) | Mdm2 MdmX conf 93 | FLuc counter 48
COc1ccc(-c2cc(C)no2)cc1S(=O)(=O)N(C)c1cccc(C)c1	none
CCOc1ccc2c(c1)C(C)=CC(C)(C)N2S(=O)(=O)c1ccc(C)cc1	Mdm2 MdmX PPI 63 (no result: CSC inhib, Beta apoptosis) | Mdm2 MdmX conf 61 | FLuc counter 121

Screens deposited in PubChem BioAssay by several laboratories.
